Test results from ChEMBL document CHEMBL3758120, “Synthesis and Mechanism Studies of 1,3-Benzoazolyl Substituted Pyrrolo[2,3-b]pyrazine Derivatives as Nonintercalative Topoisomerase II Catalytic Inhibitors” (J Med Chem, 2016).
Calls of active or inactive are those of the source. The rule behind the calls is not given here.

Tests used:
[1] = target: T1, DNA topoisomerase 2-alpha (Homo sapiens, UniProt P11388); experiment: Inhibition of purified human topoisomerase 2-mediated relaxation of supercoiled pBR322 DNA at 20 uM incubated for 30 mins by agarose gel electrophoresis
Method in brief: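 Reactions contained 0.2 μg supercoiled pBR322 in 50 mM Tris-HCl pH 8.0, 150 mM NaCl, 10 mM MgCl2, 0.5 mM DTT, 30 μg/ml BSA, normally 2 mM ATP (1, 2 or 4 mM in ATP-competition runs). Started with 1 U human Topo II, 30 min at 37 °C, stopped with sarcosyl buffer, run on 1% agarose 1.5 h at 75 V, gel-stained and imaged under UV.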

[2] = Antiproliferative activity against human MDA-MB-201 cells after 48 hrs by MTT assay; type: functional, cell-based
Method in brief: (§1)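 Cells seeded at 5000 per well and left overnight, then exposed to increasing concentrations (0-50 μM) for 48 h. […] HL-60/MX2 is a mitoxantrone-selected HL-60 derivative with reduced Topo IIα/β.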

[3] = system: HEK293; experiment: Cytotoxicity against HEK293 cells after 48 hrs by MTT assay; type: cell-based; settings: Homo sapiens, HEK293, 48 h
[4] = target: T1, DNA topoisomerase 2-alpha; settings: 100 uM
[5] = target: T1, DNA topoisomerase 2-alpha; settings: HL-60, 10 uM
[6] = system: Raji; experiment: Antiproliferative activity against human Raji cells after 48 hrs by MTT assay; type: functional, cell-based; method in brief: as §1
[7] = target: T2, DNA topoisomerase 1 (Homo sapiens) (UniProt P11387); settings: 0.6 to 5 uM
T2 sequence (whole entry): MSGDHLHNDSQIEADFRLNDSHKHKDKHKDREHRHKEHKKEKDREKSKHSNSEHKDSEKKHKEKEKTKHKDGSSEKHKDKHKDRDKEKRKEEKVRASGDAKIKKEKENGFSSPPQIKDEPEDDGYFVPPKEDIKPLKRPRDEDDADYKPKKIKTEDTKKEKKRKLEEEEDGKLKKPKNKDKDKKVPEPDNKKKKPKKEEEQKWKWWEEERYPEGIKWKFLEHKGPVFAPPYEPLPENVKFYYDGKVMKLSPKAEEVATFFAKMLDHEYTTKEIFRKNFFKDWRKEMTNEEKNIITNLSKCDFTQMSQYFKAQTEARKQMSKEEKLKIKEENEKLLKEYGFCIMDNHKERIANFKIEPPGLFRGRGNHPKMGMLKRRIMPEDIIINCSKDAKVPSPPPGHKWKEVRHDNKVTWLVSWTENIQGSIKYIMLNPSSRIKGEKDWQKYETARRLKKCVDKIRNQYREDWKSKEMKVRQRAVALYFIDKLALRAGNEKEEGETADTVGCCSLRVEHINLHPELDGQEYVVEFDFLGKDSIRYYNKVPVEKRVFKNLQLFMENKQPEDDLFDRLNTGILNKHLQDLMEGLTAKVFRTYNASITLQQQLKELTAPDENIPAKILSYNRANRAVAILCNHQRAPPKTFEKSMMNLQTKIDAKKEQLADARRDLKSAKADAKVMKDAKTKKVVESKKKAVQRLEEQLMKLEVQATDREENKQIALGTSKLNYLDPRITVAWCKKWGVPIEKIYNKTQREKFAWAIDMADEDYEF

[8] = Antiproliferative activity against human HL60 cells after 48 hrs by MTT assay; type: functional, cell-based; settings: HL-60, 48 h; method in brief: as §1
[9] = Antiproliferative activity against human HL60/MX2 cells after 48 hrs by MTT assay; type: functional, cell-based; settings: HL60/MX2, 48 h; method in brief: as §1
[10] = system: HeLa; experiment: Antiproliferative activity against human HeLa cells after 48 hrs by MTT assay; type: functional, cell-based; method in brief: as §1
[11] = system: A549; experiment: Antiproliferative activity against human A549 cells after 48 hrs by MTT assay; type: functional, cell-based; settings: A549, 48 h; method in brief: as §1
[12] = system: HL-60; experiment: Resistance index, ratio of IC50 for human HL60/MX2 cells to IC50 for HL60 cells; type: functional
Method in brief: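 Resistance index calculated as MTT-derived IC50 (48 h exposure, 0-50 μM, A570 readout) in HL-60/MX2 divided by IC50 in parental HL-60.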

[13] = system: K562; experiment: Antiproliferative activity against human K562 cells after 48 hrs by MTT assay; type: functional, cell-based; settings: K562, 48 h; method in brief: as §1

T1 sequence (P11388 whole entry): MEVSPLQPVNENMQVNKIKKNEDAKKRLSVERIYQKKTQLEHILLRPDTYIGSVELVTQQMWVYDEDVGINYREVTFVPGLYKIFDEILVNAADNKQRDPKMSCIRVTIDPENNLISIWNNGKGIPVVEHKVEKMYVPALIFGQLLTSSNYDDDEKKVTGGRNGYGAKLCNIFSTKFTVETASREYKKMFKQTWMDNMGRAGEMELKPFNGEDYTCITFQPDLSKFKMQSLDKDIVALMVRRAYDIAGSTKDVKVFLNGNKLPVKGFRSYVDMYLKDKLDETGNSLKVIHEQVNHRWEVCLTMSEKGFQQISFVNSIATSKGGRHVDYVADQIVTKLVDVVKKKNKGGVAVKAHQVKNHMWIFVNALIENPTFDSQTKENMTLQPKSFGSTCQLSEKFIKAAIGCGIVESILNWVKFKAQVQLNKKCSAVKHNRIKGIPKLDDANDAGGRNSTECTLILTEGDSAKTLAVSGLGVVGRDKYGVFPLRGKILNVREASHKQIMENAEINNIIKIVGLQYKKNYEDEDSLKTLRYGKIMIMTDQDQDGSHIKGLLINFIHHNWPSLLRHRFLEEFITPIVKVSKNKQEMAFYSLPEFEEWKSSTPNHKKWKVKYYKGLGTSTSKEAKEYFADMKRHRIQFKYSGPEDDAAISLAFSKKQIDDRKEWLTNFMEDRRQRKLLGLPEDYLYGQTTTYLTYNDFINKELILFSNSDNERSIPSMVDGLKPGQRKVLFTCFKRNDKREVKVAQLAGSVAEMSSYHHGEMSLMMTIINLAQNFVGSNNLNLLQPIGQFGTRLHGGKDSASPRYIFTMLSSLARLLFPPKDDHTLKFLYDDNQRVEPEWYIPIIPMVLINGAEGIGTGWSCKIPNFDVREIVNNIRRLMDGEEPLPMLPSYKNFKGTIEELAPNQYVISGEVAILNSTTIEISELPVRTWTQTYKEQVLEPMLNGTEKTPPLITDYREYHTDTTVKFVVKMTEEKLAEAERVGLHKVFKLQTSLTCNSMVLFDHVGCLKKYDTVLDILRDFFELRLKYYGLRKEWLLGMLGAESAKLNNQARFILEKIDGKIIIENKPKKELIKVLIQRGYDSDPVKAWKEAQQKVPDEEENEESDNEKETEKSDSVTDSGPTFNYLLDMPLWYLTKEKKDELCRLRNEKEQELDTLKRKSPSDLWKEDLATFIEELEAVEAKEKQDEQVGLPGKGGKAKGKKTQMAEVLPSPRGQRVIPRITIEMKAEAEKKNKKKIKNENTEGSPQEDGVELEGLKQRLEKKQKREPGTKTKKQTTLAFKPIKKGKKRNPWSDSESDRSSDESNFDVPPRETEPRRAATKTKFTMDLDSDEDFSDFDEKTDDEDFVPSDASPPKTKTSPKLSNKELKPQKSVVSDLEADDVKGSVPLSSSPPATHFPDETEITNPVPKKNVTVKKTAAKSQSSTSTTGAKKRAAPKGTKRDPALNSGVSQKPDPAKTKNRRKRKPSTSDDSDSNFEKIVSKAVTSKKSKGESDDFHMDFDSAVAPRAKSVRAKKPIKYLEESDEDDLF

- inhibition [1]: Active
- inhibition [4]: Active
- inhibition [5]: Active
- IC50 [6]: 1.68 µM
- inhibition [7]: Active
- IC50 [10]: 32.5 µM
- IC50 [11]: 6.74 µM
- IC50 [13]: 0.51 µM
SMILES: COc1cc([C@@H]2c3cc4c(cc3[C@@H](O[C@@H]3O[C@@H]5CO[C@@H](C)O[C@H]5[C@H](O)[C@H]3O)[C@H]3COC(=O)[C@H]23)OCO4)cc(OC)c1O [ETOPOSIDE]
- IC50 [2]: 31.3 µM
- IC50 [3]: 0.69 µM
- IC50 [8]: 0.16 µM
- IC50 [9]: 9.02 µM
- Ratio IC50 [12]: 56.4
